Data from ChEMBL document CHEMBL4837261, “Optimization of TopoIV Potency, ADMET Properties, and hERG Inhibition of 5-Amino-1,3-dioxane-Linked Novel Bacterial Topoisomerase Inhibitors: Identification of a Lead with In Vivo Efficacy against MRSA” (J Med Chem, 2021).
Converted amounts (≈) assume the structure as drawn.

Columns and labels:
Staphylococcus aureus [1] = assay: Antibacterial activity against Staphylococcus aureus ATCC 29213 by CLSI method; format: functional
Staphylococcus aureus [2] = assay: Antibacterial activity against methicillin-resistant Staphylococcus aureus USA300 by CLSI method; format: functional
Staphylococcus aureus [3] = assay: Antibacterial activity against cystic fibrosis isolate Staphylococcus aureus by CLSI method; format: functional
DNA gyrase [4] = target: DNA gyrase (Staphylococcus aureus, UniProt P0A0K8+P20831); assay: Inhibition of Staphylococcus aureus Gyrase supercoiling activity assessed as reduction in supercoiling pBR322 DNA by measuring relaxation by bromophenol blue staining based TAE gel method; format: protein-complex assay
Topoisomerase IV = Topoisomerase IV (Staphylococcus aureus, UniProt P0C1S7+P0C1U9); assay: Inhibition of Staphylococcus aureus topoisomerase IV decatenation activity using kDNA as substrate by ethidium bromide/bromophenol blue staining based agarose gel electrophoresis analysis; format: protein-complex assay
Staphylococcus aureus [5] = assay: Selectivity index, ratio of IC50 for inhibition of Staphylococcus aureus topoisomerase IV decatenation activity to IC50 for inhibition of Staphylococcus aureus DNA gyrase supercoiling activity
Summary of the method: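 Both IC50s were measured in gel-based assays with S. aureus enzymes: supercoiling inhibition for DNA gyrase and decatenation inhibition for TopoIV. The ratio is TopoIV IC50 divided by gyrase IC50.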

Staphylococcus aureus [6] = assay: Antibacterial activity against Staphylococcus aureus 3527 by CLSI method; format: functional
Staphylococcus aureus [7] = assay: Antibacterial activity against Staphylococcus aureus harbouring GyrA D83N mutant by CLSI method; format: functional
DNA gyrase [8] = target: DNA gyrase (Staphylococcus aureus, UniProt P0A0K8+P20831, D83N); assay: Inhibition of Staphylococcus aureus DNA Gyrase D83N mutant assessed as reduction in supercoiling pBR322 DNA by measuring relaxation by bromophenol blue staining based TAE gel method
Staphylococcus aureus [9] = assay: Selectivity ratio of IC50 for inhibition of Staphylococcus aureus Gyrase D83N mutant to IC50 for inhibition of Staphylococcus aureus Gyrase
Summary of the method: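 Ratio of two IC50s: the IC50 from the D83N mutant gyrase supercoiling assay (commercial kit) divided by the IC50 from the gel-based wild-type S. aureus gyrase supercoiling assay.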

[10] = Growth inhibition of human K/VP.5 cells incubated for 48 hrs by NBTI cell counting analysis; format: functional; conditions: K562, 48 h
Staphylococcus aureus [11] = assay: Antibacterial activity against Staphylococcus aureus by CLSI method; format: functional
Summary of the method: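 MICs were determined by broth microdilution per CLSI guidelines, in triplicate at minimum. Strains were S. aureus ATCC 29213, MRSA USA300 and a cystic fibrosis respiratory isolate, and ranges are given where seen.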

Enterococcus sp. = assay: Antibacterial activity against Enterococcus sp. by CLSI method; format: functional
Streptococcus pneumoniae = assay: Antibacterial activity against Streptococcus pneumoniae by CLSI method; format: functional
Acinetobacter baumannii = assay: Antibacterial activity against Acinetobacter baumannii by CLSI method; format: functional

Structure (SMILES)	MIC (Staphylococcus aureus [1]) [µg/mL]	MIC (Staphylococcus aureus [2]) [µg/mL]	MIC (Staphylococcus aureus [3]) [µg/mL]	IC50 (DNA gyrase [4]) [µM]	IC50 (Topoisomerase IV) [µM]	Ratio IC50 (Staphylococcus aureus [5])	MIC (Staphylococcus aureus [6]) [µg/mL]	MIC (Staphylococcus aureus [7]) [µg/mL]	IC50 (DNA gyrase [8]) [µM]	Ratio IC50 (Staphylococcus aureus [9])	IC50 [10] [µM]	MIC50 (Staphylococcus aureus [11]) [µg/mL]	MIC50 (Enterococcus sp.) [µg/mL]	MIC50 (Streptococcus pneumoniae) [µg/mL]	MIC50 (Acinetobacter baumannii) [µg/mL]
COc1ccc2ccc(F)c(C[C@H](O)[C@H]3OC[C@H](NCc4ccc(Cl)c(Cl)c4)CO3)c2n1	0.25 (≈ 0.519 µM)	0.5 (≈ 1.04 µM)	0.25 (≈ 0.519 µM)	0.043	2.3	54	0.25 (≈ 0.519 µM)	4 (≈ 8.31 µM)							
COc1ccc2ncc(F)c(C[C@H](O)[C@H]3OC[C@H](NCc4cnc5c(n4)OCCO5)CO3)c2n1	0.25 (≈ 0.528 µM)	1 (≈ 2.11 µM)	0.125 (≈ 0.264 µM)	0.36	19	52	1 (≈ 2.11 µM)	8 (≈ 16.9 µM)	29	80					
COc1ccc2ncc(F)c(C[C@H](O)[C@H]3OC[C@H](NCc4cc5c(cn4)OCS5)CO3)c2n1	0.06 (≈ 0.126 µM)	0.125 (≈ 0.263 µM)	0.25 (≈ 0.527 µM)	0.099	0.43		0.125 (≈ 0.263 µM)	1 (≈ 2.11 µM)	5.9		118				
COc1ccc2ncc(F)c(C[C@H](O)[C@H]3OC[C@H](NCc4cc5c(cn4)OCCC5)CO3)c2n1	0.125 (≈ 0.266 µM)		0.5 (≈ 1.06 µM)	0.14	1.3		0.5 (≈ 1.06 µM)	8 (≈ 17 µM)	13		80.5				
COc1ccc2ncc(F)c(C[C@H](O)[C@H]3OC[C@H](NCc4ccc5c(n4)NC(=O)CO5)CO3)c2c1	0.5 (≈ 1.03 µM)	0.25 (≈ 0.516 µM)	0.5 (≈ 1.03 µM)	0.084	1.3		0.25 (≈ 0.516 µM)	4 (≈ 8.26 µM)	1.9		> 50				
COc1ccc2ncc(F)c(C[C@H](O)[C@H]3OC[C@H](NCc4ccc(C)cc4)CO3)c2n1	0.125 (≈ 0.292 µM)	≤ 0.25	0.25 (≈ 0.585 µM)	0.16	2.7		≤ 0.25	8 (≈ 18.7 µM)	6.5		46.9				
COc1ccc2ncc(F)c(C[C@H](O)[C@H]3OC[C@H](NCc4cc5c(cn4)OCO5)CO3)c2n1	0.5 (≈ 1.09 µM)	1 (≈ 2.18 µM)	0.5 (≈ 1.09 µM)	0.85	18	22	1 (≈ 2.18 µM)	> 8	73	86					
COc1ccc2ncc(F)c(C(O)C[C@H]3OC[C@H](NCc4cc5c(cn4)OCCO5)CO3)c2c1 (mixture of isomers)	0.5 (≈ 1.06 µM)	1 (≈ 2.12 µM)	0.5 (≈ 1.06 µM)		14		1 (≈ 2.12 µM)	16 (≈ 33.9 µM)			> 100				
COc1ccc2ccc(F)c(C[C@H](O)[C@H]3OC[C@H](NCc4cc5c(cn4)OCCO5)CO3)c2n1	0.125 (≈ 0.265 µM)	0.25 (≈ 0.53 µM)	0.125 (≈ 0.265 µM)	0.013	0.87	67	0.125 (≈ 0.265 µM)	2 (≈ 4.24 µM)							
COc1ccc2ncc(F)c(C(O)C[C@H]3OC[C@H](NCc4ccc(Cl)c(Cl)c4)CO3)c2c1 (mixture of isomers)	≤ 0.25	0.5 (≈ 1.04 µM)	0.5 (≈ 1.04 µM)	0.16	8.1		≤ 0.25	4 (≈ 8.31 µM)			24.5				
COc1ccc2ccc(F)c(C[C@H](O)[C@H]3OC[C@H](NCc4ccc5c(n4)NC(=O)CO5)CO3)c2n1	0.25 (≈ 0.516 µM)	0.25 (≈ 0.516 µM)	0.5 (≈ 1.03 µM)	0.095	0.99		0.25 (≈ 0.516 µM)	2 (≈ 4.13 µM)	69		> 50				
COc1ccc2ncc(F)c(C(O)C[C@H]3OC[C@H](NCc4ccc5c(c4)OCCO5)CO3)c2n1 (mixture of isomers)	≤ 0.25	0.25 (≈ 0.53 µM)	0.5 (≈ 1.06 µM)	0.022	3.2		≤ 0.25	8 (≈ 17 µM)			39.2				
COc1ccc2ncc(F)c(C(O)C[C@H]3OC[C@H](NCc4ccc(C)cc4)CO3)c2c1 (mixture of isomers)	0.125 (≈ 0.293 µM)	0.5 (≈ 1.17 µM)	0.5 (≈ 1.17 µM)	0.11	14		0.5 (≈ 1.17 µM)	16 (≈ 37.5 µM)			21.7				
COc1ccc2ncc(F)c(C(O)C[C@H]3OC[C@H](NCc4cc5c(cn4)OCCO5)CO3)c2n1 (mixture of isomers)	0.5 (≈ 1.06 µM)	1 (≈ 2.12 µM)		0.16	8.8		1 (≈ 2.12 µM)	16 (≈ 33.9 µM)			232				
COc1ccc2ncc(F)c(C[C@H](O)[C@H]3OC[C@H](NCc4cc5c(nn4)OCCO5)CO3)c2c1	1 (≈ 2.12 µM)	2 (≈ 4.23 µM)	0.5 (≈ 1.06 µM)	0.84	8.5	10	2 (≈ 4.23 µM)	16 (≈ 33.9 µM)	51	60					
COc1ccc2ncc(F)c(C[C@H](O)[C@H]3OC[C@H](NCc4ccc(Cl)c(Cl)c4)CO3)c2n1	≤ 0.25	0.125 (≈ 0.259 µM)	0.125 (≈ 0.259 µM)	0.16	1.1		0.125 (≈ 0.259 µM)	4 (≈ 8.29 µM)	5.5		22.2	0.06 (≈ 0.124 µM)	0.06 (≈ 0.124 µM)	4 (≈ 8.29 µM)	> 64
COc1ccc2ncc(=O)n(CC(O)[C@H]3OC[C@H](NCc4ccc5c(c4)OCCO5)CO3)c2c1 (mixture of isomers)	0.125 (≈ 0.266 µM)	0.5 (≈ 1.06 µM)	0.25 (≈ 0.532 µM)	0.019	4		0.5 (≈ 1.06 µM)	8 (≈ 17 µM)			71.1				
COc1ccc2ncc(F)c(C[C@H](O)[C@H]3OC[C@H](NCc4ccc5c(c4)OCCO5)CO3)c2c1	0.125 (≈ 0.266 µM)	0.125 (≈ 0.266 µM)	0.25 (≈ 0.531 µM)	0.031	2.3	73	0.125 (≈ 0.266 µM)	4 (≈ 8.5 µM)	2.2	72		0.06 (≈ 0.128 µM)	0.06 (≈ 0.128 µM)	1 (≈ 2.13 µM)	64 (≈ 136 µM)
COc1ccc2ccc(F)c(C[C@H](O)[C@H]3OC[C@H](NCc4cc5c(nn4)OCCS5)CO3)c2n1	0.25 (≈ 0.512 µM)	0.5 (≈ 1.02 µM)	0.25 (≈ 0.512 µM)	0.12	4.6	39	0.5 (≈ 1.02 µM)	4 (≈ 8.19 µM)	12	99					
COc1ccc2ncc(F)c(C(O)C[C@H]3OC[C@H](NCc4cc5c(nn4)OCCS5)CO3)c2c1 (mixture of isomers)	0.5 (≈ 1.02 µM)	1 (≈ 2.05 µM)	1 (≈ 2.05 µM)	0.37	11		1 (≈ 2.05 µM)	16 (≈ 32.8 µM)			> 200				
COc1ccc2ncc(F)c(C[C@H](O)[C@H]3OC[C@H](NCc4cc5c(cn4)OCCO5)CO3)c2c1	0.25 (≈ 0.53 µM)	0.5 (≈ 1.06 µM)	0.5 (≈ 1.06 µM)	0.042	5.7	136	0.5 (≈ 1.06 µM)	> 8				0.25 (≈ 0.53 µM)	0.12 (≈ 0.255 µM)	2 (≈ 4.24 µM)	64 (≈ 136 µM)
COc1ccc2ncc(F)c(C[C@H](O)[C@H]3OC[C@H](NCc4ccc(C)cc4)CO3)c2c1	0.25 (≈ 0.586 µM)	0.5 (≈ 1.17 µM)	0.25 (≈ 0.586 µM)	0.014	4.1	294	0.5 (≈ 1.17 µM)	8 (≈ 18.8 µM)							
COc1ccc2ncc(F)c(C[C@H](O)[C@H]3OC[C@H](NCc4cc5c(nn4)OCCO5)CO3)c2n1	0.125 (≈ 0.264 µM)	0.25 (≈ 0.528 µM)	0.25 (≈ 0.528 µM)	32	4.8		0.25 (≈ 0.528 µM)	2 (≈ 4.22 µM)	47		> 200				
COc1ccc2ncc(F)c(C[C@H](O)[C@H]3OC[C@H](NCc4ccc(Cl)c(Cl)c4)CO3)c2c1	0.125 (≈ 0.26 µM)	0.25 (≈ 0.519 µM)	0.5 (≈ 1.04 µM)	0.056	1.3	24	0.25 (≈ 0.519 µM)	4 (≈ 8.31 µM)							
COc1ccc2ncc(F)c(C[C@H](O)[C@H]3OC[C@H](NCc4cc5c(nn4)OCCS5)CO3)c2c1	0.25 (≈ 0.512 µM)	0.5 (≈ 1.02 µM)	0.25 (≈ 0.512 µM)	0.056	4.8	87	0.5 (≈ 1.02 µM)	8 (≈ 16.4 µM)	19	336		0.5 (≈ 1.02 µM)	0.25 (≈ 0.512 µM)	1 (≈ 2.05 µM)	> 64
COc1ccc2ncc(F)c(C(O)C[C@H]3OC[C@H](NCc4ccc(Cl)c(Cl)c4)CO3)c2n1 (mixture of isomers)	0.125 (≈ 0.259 µM)	0.25 (≈ 0.518 µM)	0.25 (≈ 0.518 µM)	0.22	0.6	2.7	≤ 0.25	4 (≈ 8.29 µM)							
